SENP8 block-1: inhibitors of human SENP8 protease. Q96LD8. recombinant SENP8, Nedd8 substrate fluorescence. 360,000 compounds, 0.64% hits. AID 602440. inhibition, % at 20 µM; in the data active = inhibition mostly above about 40%, no sharp cut-off; inactive = mostly below about 27%
SENP8 block-2: blocks the human protease SENP8; Q96LD8; purified SENP8, Z-RLRGG-aminoluciferin cleavage, luminescence; inhibition, % at 10 µM; 330,000 compounds, 1.2% hits; AID 2540; in the data active = inhibition above about 50%
SENP6 block: SENP6 protease inhibition; 330,000 compounds, 1.8% hits; inhibition, % at 10 µM; Q9GZR1; Recombinant SENP6 catalytic domain, aminoluciferin luminescence;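 active = inhibition above about 50% at the single tested dose, limit read from the data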
SENP7 block: SENP7 protease inhibition | Q9BQF6 | recombinant SENP7, Z-RLRGG-aminoluciferin luminescence, 40 min | inhibition, % at 5 µM | 330,000 compounds, 1.5% hits | AID 434973;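 active = inhibition above about 50% at the single test dose, limit read from the data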
Target sequence (Q9BQF6 706-1050 limits assumed): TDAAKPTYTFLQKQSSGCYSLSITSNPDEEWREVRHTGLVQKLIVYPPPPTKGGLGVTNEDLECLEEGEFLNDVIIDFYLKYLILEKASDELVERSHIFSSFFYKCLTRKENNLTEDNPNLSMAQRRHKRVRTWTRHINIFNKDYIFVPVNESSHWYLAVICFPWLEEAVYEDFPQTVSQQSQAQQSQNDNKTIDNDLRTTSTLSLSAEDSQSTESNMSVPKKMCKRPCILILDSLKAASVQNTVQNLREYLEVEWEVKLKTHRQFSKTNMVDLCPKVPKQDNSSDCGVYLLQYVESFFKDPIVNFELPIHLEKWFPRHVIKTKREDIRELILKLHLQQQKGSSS
SENP1 inh: blocks the human SENP1 SUMO protease catalytic domain. 360,000 compounds, 0.21% hits. Q9P0U3. recombinant SENP1 catalytic domain, CyPet-SUMO1-YPet FRET cleavage. AID 624204. inhibition, % at 10 µM;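 active = inhibition at least 30% at 10 µM, raw YFP signal under a set limit, fluorescence ratio 0.5 to 1.5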
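Assay system – human recombinant His6-tagged SENP1 catalytic domain enzyme · Input – SENP1 enzyme, 20 pM final · Buffer or medium – Tris pH 8 buffer plus EDTA, NaCl, BME, BSA, NP40, catalase · Schedule – 50 min reaction at room temperature · Technique – FRET read of cyan and yellow fluorescence · Control set – no-enzyme wells low, DMSO-plus-enzyme wells high control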
Platelet DG rel: modulates dense granule release in human platelets; 300,000 compounds, 0.22% hits; human platelet-rich plasma, SFLLRN dense granule ATP release, luminescence; inhibition, %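 (compounds screened at 7.5 µM in platelet-rich plasma)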;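 active = mean replicate score, as percent of positive control, at or above 50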
SENP8 conf: confirmation of human SENP8 protease inhibitors; shares compounds with SENP7 block; Recombinant SENP8, Z-RLRGG-aminoluciferin luminescence, 60 min; inhibition, % at 12.5 µM; 6,200 compounds, 40% hits; AID 488912;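 active = mean inhibition across replicates above about 50%, limit read from the data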
SENP6 conf: confirmation of human SENP6 protease inhibitors. inhibition, % at 12.5 µM. 6,200 compounds, 58% hits. AID 488915. recombinant SENP6, Z-RLRGG-aminoluciferin luminescence. shares compounds with SENP7 block
SENP7 conf: human SENP7 inhibition, confirmed; shares compounds with SENP7 block; recombinant SENP7, Z-RLRGG-aminoluciferin luminescence, 40 min; inhibition, % at 12.5 µM; 6,200 compounds, 69% hits; AID 488917
Casp3 SENP sel: inhibits human caspase-3 in SENP selectivity test. shares compounds with SENP7 block. purified caspase-3, Z-DEVD-aminoluciferin luminescence, 60 min. inhibition, % at 12.5 µM. 6,200 compounds, 60% hits. AID 488918;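 active = mean inhibition above about 50%, limit read from the data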
Luc interf: counter-screen for SENP inhibitors: luminescence interference. shares compounds with SENP7 block. inhibition, % at 12.5 µM. 6,200 compounds, 39% hits. Pre-incubated SENP8/Z-RLRGG-aminoluciferin, luciferase luminescence interference. AID 488919;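 active = mean inhibition above about 50% when retested at one dose, limit read from the data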
Each line names hits and unclear results; the compound was inactive in the other large screens (follow-up assays come after a bar, where shown). Rows were chosen to be rich in hits. Some 2.6% of all compounds tested hit in one or more screens of this group.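 The calls were made as follows, unless noted: active = mean inhibition above about 50% in the one-dose retest (limit read from the data); inactive = the rest.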

O=C(Nc1nnc(Cc2ccccc2F)s1)Nc1ccccc1F	SENP7 block 85.4 | SENP8 conf inactive | SENP6 conf inactive | SENP7 conf inactive | Casp3 SENP sel inactive | Luc interf inactive
COc1ccc(CN2C(=O)C(CC(=O)NC3CCCCC3)CC(C(=O)N(C(C)C)C(C)C)=C2C)cc1 (stereo not given)	none (no result: SENP8 block-2, SENP6 block, SENP7 block, Platelet DG rel)
O=C(Nc1cccc(Cl)c1)c1ccc2c(c1)OCCO2	SENP8 block-2 92, SENP6 block 91, SENP7 block 95 (no result: Platelet DG rel) | SENP8 conf inactive | SENP6 conf 93 | SENP7 conf 101 | Casp3 SENP sel 89 | Luc interf 94
CCOC(=O)c1c(NC(=O)CN2CCN(c3ccc(Cl)cc3)CC2)sc(C)c1C	SENP7 block 55 | SENP8 conf inactive | SENP6 conf inactive | SENP7 conf inactive | Casp3 SENP sel inactive | Luc interf inactive
COc1cccc(C(=O)Nc2ccc(C3CC3(Cl)Cl)cc2)c1 (stereo not given)	SENP8 block-2 92, SENP6 block 85, SENP7 block 94 | SENP8 conf 96 | SENP6 conf 97 | SENP7 conf 103 | Casp3 SENP sel 92 | Luc interf inactive
CSc1cccc(NC(=S)N(CCC(C)C)C(C)c2ccncc2)c1 (stereo not given)	none
Cc1ccc2oc(-c3cc(NC(=O)c4ncn[nH]4)ccc3O)nc2c1	none
O=C(COC(=O)c1ccc([N+](=O)[O-])s1)Nc1cccc(S(=O)(=O)NC2=NCCCCC2)c1	SENP8 block-2 60.8, SENP6 block 64.7 | SENP8 conf 80.1 | SENP6 conf 86.7 | SENP7 conf inactive | Casp3 SENP sel inactive | Luc interf inactive
Cc1ccc(NC(=O)CCN2CCOCC2)cc1C	none
COCCCN1C(=O)C(CC(=O)NCc2cccs2)CC(C(=O)N(C(C)C)C(C)C)=C1C (stereo not given)	none (no result: SENP8 block-2, SENP6 block, SENP7 block, Platelet DG rel)
C=C(C)c1sc(-c2ccc(Cl)cc2)nc1C	SENP6 block 70 | SENP8 conf inactive | SENP6 conf inactive | SENP7 conf 85 | Casp3 SENP sel inactive | Luc interf inactive
CCCc1[nH]n(-c2ccc([N+](=O)[O-])cc2)c(=O)c1C=NCCN1CCNCC1	SENP8 block-2 84, SENP6 block 92, SENP7 block 87 (no result: SENP8 block-1, SENP1 inh) | SENP8 conf 78 | SENP6 conf 50 | SENP7 conf 57 | Casp3 SENP sel 85 | Luc interf 69
Cc1cc2nc(N)sc2cc1C	SENP8 block-2 65, SENP7 block 70 | SENP8 conf 75 | SENP6 conf 74 | SENP7 conf 92 | Casp3 SENP sel 84 | Luc interf 73
O=C(N/N=C/c1ccccc1Cl)c1cccc(F)c1	SENP8 block-2 53.3, SENP6 block 69.3, SENP7 block 72.5 | SENP8 conf inactive | SENP6 conf 70.3 | SENP7 conf 91.5 | Casp3 SENP sel 76.1 | Luc interf 67.5
Cc1cccc(NC(=O)CC2Nc3cccc4cccc(c34)NC2=O)c1 (stereo not given)	SENP8 block-2 76, SENP6 block 83, SENP7 block 67 | SENP8 conf inactive | SENP6 conf inactive | SENP7 conf inactive | Casp3 SENP sel inactive | Luc interf inactive
O=C(O)c1cccc2c1C(=O)c1ccc(N3CCN(Cc4ccc5c(c4)OCO5)CC3)cc1S2(=O)=O	none (no result: SENP8 block-2, SENP6 block, SENP7 block, Platelet DG rel)
COc1cccc(C(=O)Nc2ccc(NC(=O)C3CC3)cn2)c1	SENP8 block-2 59.7, SENP6 block 85.1, SENP7 block 82.0 | SENP8 conf 69.4 | SENP6 conf 69.3 | SENP7 conf 89.2 | Casp3 SENP sel 89.1 | Luc interf inactive

Screening data from PubChem BioAssay.
